From PubChem
TAAR1 antagonist – antagonists of human TAAR1; Q96RJ0; CHO RD-HGA16 TAAR1, Fluo-8 calcium fluorescence, antagonist; inhibition, % at 3 µM; actives 1.5% (n = 360,000);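 active = inhibition above a per-plate cutoff, the mean inhibition of test compounds on that plate plus 3 SD, cut at about 49% in these data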;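 note: 0% = DMSO plus EC80 beta-PEA response and 100% = DMSO alone without agonist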
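test system = CHO RD-HGA16 cells bearing hTAAR1 | replication = singlicate | controls = DMSO-only wells and EC80 β-PEA-stimulated wells | reagent = EC80 β-phenethylamine stimulus | read-out basis = percent inhibition of PEA-evoked calcium signal, max/basal emission ratio | schedule = seeding 17-24 h prior, 75-min 37 °C, 30-min RT dye loading | signal = kinetic Fluo-8 calcium fluorescence measurement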
M4 PAM – positive allosteric modulators of human muscarinic M4 receptor; P08173; CHO-K1 hM4/Gqi5, Fluo-8 calcium fluorescence, ACh EC20; 0% = ACh EC20, 100% = maximal ACh; activation, % at 3 µM; actives 0.4% (n = 360,000); AID 624126;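 active = activation above its plate's cutoff, the mean activation of sample wells plus 3 SD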
Target sequence (P08173 whole entry, looked up): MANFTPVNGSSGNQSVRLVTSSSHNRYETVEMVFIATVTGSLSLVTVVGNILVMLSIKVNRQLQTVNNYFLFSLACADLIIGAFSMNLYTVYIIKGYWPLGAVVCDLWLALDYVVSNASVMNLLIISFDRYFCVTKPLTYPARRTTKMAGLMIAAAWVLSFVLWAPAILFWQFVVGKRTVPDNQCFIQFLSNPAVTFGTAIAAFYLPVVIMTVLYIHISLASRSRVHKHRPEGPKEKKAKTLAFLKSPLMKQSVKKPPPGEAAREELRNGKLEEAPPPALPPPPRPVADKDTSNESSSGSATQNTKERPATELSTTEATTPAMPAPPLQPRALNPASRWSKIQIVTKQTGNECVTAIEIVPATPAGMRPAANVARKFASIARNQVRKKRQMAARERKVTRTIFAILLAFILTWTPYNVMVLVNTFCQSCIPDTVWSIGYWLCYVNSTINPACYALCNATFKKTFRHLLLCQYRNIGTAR
M4 ag – agonists of human muscarinic M4 receptor (CHRM4); activation, % at 3 µM; CHO-K1 hM4/Gqi5, Fluo-8 calcium fluorescence; vehicle 0%, full acetylcholine response 100%; P08173; actives 0.14% (n = 360,000);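 active = activation above the run mean over all test wells plus 3 SD, cut at about 32% in these data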;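 note: peak over basal fluorescence ratio per well then scaled between controls; 0% = DMSO wells and 100% = acetylcholine at EC100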
M4 antag – blocks acetylcholine activation of human M4 receptor; CHO-hM4 cells, ACh EC80, Fluo-8 calcium fluorescence; inhibition, % at 3 µM; actives 0.73% (n = 360,000);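 active = inhibition above its plate's cutoff, the mean inhibition of sample wells plus 3 SD, cut at about 27% in these data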;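 note: 0% = acetylcholine EC80 with DMSO and 100% = DMSO without agonist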
TAAR1 ag – agonists of human TAAR1; Q96RJ0; CHO RD-HGA16 TAAR1, Fluo-8 calcium fluorescence; vehicle wells 0%, saturating PEA agonist 100%; activation, % at 3 µM; actives 0.99% (n = 360,000); AID 624467;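 active = activation above the mean activation of all test compounds in the run plus 3 SD, cut at about 38% in these data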
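Signal – calcium-sensitive Fluo-8 signal, excitation 470-495, emission 515-575 nm · System – RD-HGA16 (CHO) cells co-expressing Gα16 and hTAAR1 · Incubation – 17-24 h seeding, 75 min 37 °C dye, 30 min RT · Compound dosing – 3 µM single concentration · Repeats – no replicates (n 1)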
An asterisk follows results filed as active; · = not tested or not shown. Rows were chosen to be rich in hits. Some 3% of all compounds tested hit in one or more screens of this group.

SMILES | TAAR1 antagonist | M4 PAM | M4 ag | M4 antag | TAAR1 ag
O=C1N[C@@H](c2ccccc2)COC(=O)[C@H](Cc2ccc(F)cc2)CC/C=C/C[C@@H]1CC(=O)N(CCO)Cc1ccccc1 | 43 | 2 | 10 | 2 | 7
CC(=O)c1ccc(S(=O)(=O)NCC2CCN(C(=O)C(=O)c3cc4ccccc4o3)CC2)cc1 | 7 | · | · | · | 5
O=C1NC(=Nc2cccnc2)S/C1=C/c1ccc(F)cc1 | -32 | 16* | 2 | -19 | 1
O=C(Nc1ccccc1N1CCN(C(=O)c2ccc(Cl)cc2)CC1)c1cccc([N+](=O)[O-])c1 | 51* | -11 | 13 | 13 | 7
Cc1cc(N2CCN(CC(C)(C)O)C[C@@H]2C)ccc1N1CCN(CC(C)(C)O)[C@H](C)C1 | -34 | · | · | · | 2
C[C@H](O)[C@@H]1CN2CCc3c([nH]c4c(-c5ccccc5)cccc34)[C@@H]2C[C@@H]1N(C)C(=O)Nc1ccccc1 | -19 | · | · | · | 16
CCn1c(Cc2ccccc2)n[nH]c1=S | -26 | -3 | 1 | 1 | 2
Cc1cccc2c3c([nH]c12)CCNC3 | 28 | 2 | 1 | -3 | 40*
COC(=O)[C@]12C[C@H](CC(=O)N3CCCCC3)C(=O)N(Cc3ccccc3)C1=C[C@H](C1CCCC1)O[C@@H]2C | -4 | · | · | · | 2
COc1ccc(Nc2nc(Nc3ccc(OC)cc3)nc(-n3[nH]c(=O)c(C)c3C)n2)cc1 | 32 | -9 | 10 | 28* | 5
CC1(C(=O)NS(=O)(=O)c2ccc(C#N)cc2)CCN1C(=O)c1cccc2ccccc12 (configuration not stated) | -7 | -1 | 0 | -2 | 0
Cn1cccc1/C=C1\SC(=O)N(CC(=O)Nc2ccc(Cl)cc2)C1=O | 55* | -16 | 14 | 8 | 28
Cc1ccc(CS(=O)(=O)c2ncc(Cl)c(C(=O)Nc3ccc(OC(F)F)cc3)n2)cc1 | 28 | -8 | 5 | 56* | -1
Cc1ccc(C(=O)NC(=S)NCc2ccccc2)cc1 | -7 | -5 | -1 | -10 | 2
C[C@H]1CN([C@@H](C)CO)C(=O)c2cc(Br)cnc2O[C@@H]1CN(C)C(=O)Nc1ccc(C(F)(F)F)cc1 | -4 | 6 | 1 | -7 | 1
O=C(NCc1ccc(F)cc1)C1C2C=CC3(CN(Cc4cccnc4)C(=O)C13)O2 (configuration not stated) | 6 | 28* | 2 | -8 | 5
Cc1nc2c(C(=O)NCc3ccccc3Cl)c[nH]n2c(=O)c1Cl | -28 | -3 | -1 | 10 | 4
CC1(C)N=C(N)N=C(N)N1c1ccc(OCC(=O)N2CCOCC2)c(Cl)c1 | -17 | 7 | 0 | -13 | 3
CCOc1ccc2oc(C(=O)Nc3ccc(N4CCOCC4)cc3)c(C)c2c1 | 50* | -10 | 9 | 3 | 18
C=CCn1c(Cn2c(-c3cnccn3)nc3ccccc32)nc2ccccc21 | -3 | 1 | -1 | 3 | 3
O=C(/C=C/c1cccs1)Nc1ccncc1 | -7 | -3 | 0 | 16 | 4
C[N+]1(CCOC(=O)C2(c3ccccc3)CCCC2)CCCCC1 | -2 | -26 | 0 | 97* | 15
COc1cccc(-c2ccc(C#N)c(SCC(=O)NCCc3cccc(Cl)c3)n2)c1 | 72* | 2 | 1 | 0 | 8
CCC(CC)c1nnc(NC(=O)CCc2ccccc2)s1 | -3 | 15* | 0 | -4 | 10
COc1ccc(Cn2c(SCc3cc(C)ccc3C)nc3cc(OC)c(OC)cc3c2=N)cc1 | -25 | 10 | 4 | 5 | 32
COc1ccc2[nH]c(=O)c(CN(Cc3cccs3)S(=O)(=O)c3c(C)ccc4nsnc34)cc2c1 | 55* | -25 | 17 | 32* | 30
CC(C)OCCCN(C)C1CCN(S(=O)(=O)c2ccc(-c3cc(C(F)(F)F)no3)s2)CC1 | -7 | -21 | 7 | 53* | 5
CCCCCCCCSC1=CC(=O)C(OC)=C(OC)C1=O | -10 | 5 | 4 | -2 | 21
